Reference: ChEMBL document CHEMBL1151445, “Molecular epidemiology and mechanisms of carbapenem resistance in Pseudomonas aeruginosa isolates from Spanish hospitals” (2007)
In brackets after ≈: the same amount, converted by molar mass.

Legend:
Pseudomonas aeruginosa [1] = assay: Antimicrobial activity against Pseudomonas aeruginosa PAO1 harboring pV2GY3 with blaVIM-2 and aac(6)'-32 by E-test; format: functional
In short: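 Plasmid DNA from clinical strain GY3 was electroporated into PAO1. Transformants were selected on Luria-Bertani agar with 8 μg imipenem/ml and checked with MBL Etest strips and PCR for the MBL gene. MICs for the transformant were determined by Etest.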

Pseudomonas aeruginosa [2] = assay: Antimicrobial activity against Pseudomonas aeruginosa GY3 producing blaVIM-2 by E-test; format: functional
Pseudomonas aeruginosa [3] = assay: Antimicrobial activity against Pseudomonas aeruginosa PAO1 by E-test; format: functional
Pseudomonas aeruginosa [4] = assay: Antimicrobial activity against carbapenem-resistant Pseudomonas aeruginosa clinical isolate assessed as resistant isolates; format: functional
Escherichia coli [5] = assay: Antimicrobial activity against Escherichia coli XL1-Blue by E-test; format: functional
Pseudomonas aeruginosa [6] = assay: Antimicrobial activity against carbapenem-susceptible Pseudomonas aeruginosa clinical isolate assessed as resistant isolates; format: functional
Escherichia coli [7] = assay: Antimicrobial activity against Escherichia coli XL1-Blue harboring pGTAAC-32 with cloned aac(6)'-32 by E-test
Pseudomonas aeruginosa [8] = assay: Antimicrobial activity against carbapenem-resistant Pseudomonas aeruginosa clinical isolate
Pseudomonas aeruginosa [9] = assay: Antimicrobial activity against carbapenem-resistant Pseudomonas aeruginosa clinical isolate; format: functional

`CO/N=C(\C(=O)N[C@@H]1C(=O)N2C(C(=O)[O-])=C(C[N+]3(C)CCCC3)CS[C@H]12)c1csc(N)n1` gave an MIC (Pseudomonas aeruginosa [1]) of 16 µg/mL (≈ 33.3 µM), an MIC (Pseudomonas aeruginosa [2]) of 16 µg/mL (≈ 33.3 µM) and an MIC (Pseudomonas aeruginosa [3]) of 1.5 µg/mL (≈ 3.12 µM).
`NCC[C@H](O)C(=O)N[C@@H]1C[C@H](N)[C@@H](O[C@H]2O[C@H](CN)[C@@H](O)[C@H](O)[C@H]2O)[C@H](O)[C@H]1O[C@H]1O[C@H](CO)[C@@H](O)[C@H](N)[C@H]1O` [AMIKACIN] was tested, and the Activity (Pseudomonas aeruginosa [4]) was 19%, the MIC (Pseudomonas aeruginosa [1]) was 48 µg/mL (≈ 82 µM) and the MIC (Escherichia coli [5]) was 0.75 µg/mL (≈ 1.28 µM). For the same compound, the MIC (Pseudomonas aeruginosa [2]) was 64 µg/mL (≈ 109 µM), the Activity (Pseudomonas aeruginosa [6]) was 9% and the MIC (Pseudomonas aeruginosa [3]) was 3 µg/mL (≈ 5.12 µM). The MIC (Escherichia coli [7]) was 1.5 µg/mL (≈ 2.56 µM).
For `C[C@H]1[C@H](NC(=O)/C(=N\OC(C)(C)C(=O)O)c2csc(N)n2)C(=O)N1S(=O)(=O)O` [AZTREONAM], the MIC (Pseudomonas aeruginosa [1]) was 2 µg/mL (≈ 4.59 µM) and the MIC (Pseudomonas aeruginosa [2]) was 2 µg/mL (≈ 4.59 µM).
`CC(C)(O/N=C(\C(=O)N[C@@H]1C(=O)N2C(C(=O)[O-])=C(C[n+]3ccccc3)CS[C@H]12)c1csc(N)n1)C(=O)O` [CEFTAZIDIME] showed an Activity (Pseudomonas aeruginosa [4]) of 46%, an MIC (Pseudomonas aeruginosa [1]) of 24 µg/mL (≈ 43.9 µM) and an MIC (Pseudomonas aeruginosa [2]) of 16 µg/mL (≈ 29.3 µM). For the same compound, the Activity (Pseudomonas aeruginosa [6]) was 11% and the MIC (Pseudomonas aeruginosa [3]) was 1.5 µg/mL (≈ 2.74 µM).
`O=C(O)c1cn(C2CC2)c2cc(N3CCNCC3)c(F)cc2c1=O` [CIPROFLOXACIN] was tested, and the MIC (Pseudomonas aeruginosa [2]) was > 32 µg/mL.
For `C[C@@H](O)[C@H]1C(=O)N2C(C(=O)O)=C(SCCNC=N)C[C@H]12` [IMIPENEM ANHYDROUS], the Activity (Pseudomonas aeruginosa [4]) was 95%, the MIC (Pseudomonas aeruginosa [1]) was > 32 µg/mL and the MIC (Pseudomonas aeruginosa [2]) was > 32 µg/mL. For the same compound, the MIC (Pseudomonas aeruginosa [3]) was 2 µg/mL (≈ 6.68 µM).
`C[C@@H](O)[C@H]1C(=O)N2C(C(=O)O)=C(S[C@@H]3CN[C@H](C(=O)N(C)C)C3)[C@H](C)[C@H]12` [MEROPENEM] was tested, and the Activity (Pseudomonas aeruginosa [4]) was 68%, the MIC (Pseudomonas aeruginosa [1]) was 16 µg/mL (≈ 41.7 µM) and the MIC (Pseudomonas aeruginosa [8]) was 8 µg/mL (≈ 20.9 µM). It also gave an MIC (Pseudomonas aeruginosa [2]) of 16 µg/mL (≈ 41.7 µM), an MIC (Pseudomonas aeruginosa [9]) of 8 µg/mL (≈ 20.9 µM) and an MIC (Pseudomonas aeruginosa [3]) of 0.38 µg/mL (≈ 0.991 µM).
Work on `CC1COc2c(N3CCN(C)CC3)c(F)cc3c(=O)c(C(=O)O)cn1c23` (stereo not drawn) [OFLOXACIN] yielded an Activity (Pseudomonas aeruginosa [4]) of 68% and an Activity (Pseudomonas aeruginosa [6]) of 32%.
`CCN1CCN(C(=O)N[C@@H](C(=O)N[C@@H]2C(=O)N3[C@@H]2SC(C)(C)[C@@H]3C(=O)O)c2ccccc2)C(=O)C1=O` [PIPERACILLIN] was tested, and the Activity (Pseudomonas aeruginosa [4]) was 28%, the MIC (Pseudomonas aeruginosa [1]) was 16 µg/mL (≈ 30.9 µM) and the MIC (Pseudomonas aeruginosa [2]) was 16 µg/mL (≈ 30.9 µM). For the same compound, the Activity (Pseudomonas aeruginosa [6]) was 9% and the MIC (Pseudomonas aeruginosa [3]) was 2 µg/mL (≈ 3.86 µM).
With `CC1(C)S[C@@H]2[C@H](NC(=O)[C@H](C(=O)O)c3ccsc3)C(=O)N2[C@H]1C(=O)O` [TICARCILLIN] the Activity (Pseudomonas aeruginosa [4]) was 34%, the MIC (Pseudomonas aeruginosa [1]) was > 256 µg/mL and the MIC (Pseudomonas aeruginosa [2]) was > 256 µg/mL. For the same compound, the Activity (Pseudomonas aeruginosa [6]) was 11% and the MIC (Pseudomonas aeruginosa [3]) was 12 µg/mL (≈ 31.2 µM).
For `NC[C@H]1O[C@H](O[C@H]2[C@H](O)[C@@H](O[C@H]3O[C@H](CO)[C@@H](O)[C@H](N)[C@H]3O)[C@H](N)C[C@@H]2N)[C@H](N)C[C@@H]1O` [TOBRAMYCIN], the Activity (Pseudomonas aeruginosa [4]) was 44%, the MIC (Pseudomonas aeruginosa [1]) was 64 µg/mL (≈ 137 µM) and the MIC (Escherichia coli [5]) was 0.38 µg/mL (≈ 0.813 µM). The MIC (Pseudomonas aeruginosa [2]) was > 256 µg/mL, the Activity (Pseudomonas aeruginosa [6]) was 9% and the MIC (Pseudomonas aeruginosa [3]) was 0.75 µg/mL (≈ 1.6 µM). It also gave an MIC (Escherichia coli [7]) of 6 µg/mL (≈ 12.8 µM).
Compound GENTAMICIN has an Activity (Pseudomonas aeruginosa [4]) of 59%, an MIC (Pseudomonas aeruginosa [1]) of 16 µg/mL and an MIC (Escherichia coli [5]) of 0.19 µg/mL. The MIC (Pseudomonas aeruginosa [2]) was 32 µg/mL, the Activity (Pseudomonas aeruginosa [6]) was 26% and the MIC (Pseudomonas aeruginosa [3]) was 2 µg/mL.
